# In the library only some 1.5% were active in any assay of this set; here they are far more common.
# RanGTP-Imp inh – inhibitors of RanGTP-importin-beta interaction, primary screen, biochemical, FRET, CFP-Ran, YFP-importin-beta, homogeneous. hit rate 1.1% among 300,000. inhibition, % (test concentration not listed). cell-free CFP-Ran/YFP-importin-beta FRET ratio;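 active means more than half of the replicate wells show a fall in the fluorescence ratio signal beyond about 16%, limit read from the data, passing the limit was not always enough; inconclusive means exactly half of the replicate wells pass the set limit; inactive means fewer than half of replicates pass the limit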;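 further: 0% = DMSO wells and 100% = Ran loaded with GDP instead of GTP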
# Hck-Nef inh – human Hck-Nef kinase inhibition; P08631; Recombinant Hck-YEEI plus Nef, Z-Lyte FRET kinase assay; inhibition, % at 20 µM; hit rate 0.68% among 220,000;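 active means Hck-Nef kinase inhibition above about 50%, limit read from the data; inactive means inhibition below that limit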;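 further: 0% = DMSO with Hck plus Nef and 100% = Hck alone without Nef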
# Target sequence (P08631 whole entry, looked up): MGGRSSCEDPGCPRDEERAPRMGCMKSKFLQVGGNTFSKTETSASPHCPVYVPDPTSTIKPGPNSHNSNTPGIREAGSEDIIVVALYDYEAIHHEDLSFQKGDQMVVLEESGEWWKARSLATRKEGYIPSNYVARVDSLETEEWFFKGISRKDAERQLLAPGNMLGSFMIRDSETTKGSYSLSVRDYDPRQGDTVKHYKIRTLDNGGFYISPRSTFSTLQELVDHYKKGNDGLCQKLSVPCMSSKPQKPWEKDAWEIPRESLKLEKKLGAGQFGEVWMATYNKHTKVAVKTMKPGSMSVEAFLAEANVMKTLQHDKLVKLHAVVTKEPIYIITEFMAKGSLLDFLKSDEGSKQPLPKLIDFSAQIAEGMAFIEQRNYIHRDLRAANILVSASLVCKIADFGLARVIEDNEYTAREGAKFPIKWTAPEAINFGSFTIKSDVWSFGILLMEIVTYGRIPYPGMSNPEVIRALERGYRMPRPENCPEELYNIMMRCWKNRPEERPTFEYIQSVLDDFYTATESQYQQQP
# Runt-SMMHC FRET – Runt domain-CBFb-SMMHC interaction inhibition; Q01196+Q13951; Cerulean-Runt/Venus-CBFb-SMMHC FRET ratio 530/480, 1 h; inhibition, % at 20 µM; hit rate 0.74% among 220,000;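 active means mean inhibition across duplicate retests at 20 µM reaching about 50%, limit read from the data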;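 further: 0% = DMSO wells and 100% = wells with excess untagged CBFb-SMMHC; inhibitors lower the FRET ratio by blocking Runt binding to CBFb-SMMHC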
# Runt-CBFb FRET – Runt domain-CBFb interaction inhibition. hit rate 0.46% among 220,000. inhibition, % at 20 µM. Cerulean-Runt/Venus-CBFb FRET ratio 530/480, 1 h. Q01196+Q13951;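 active means inhibition over about 50% at 20 µM in the single-dose screen, limit read from the data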;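 further: 0% = DMSO wells and 100% = excess unlabeled CBFb competitor control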
#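 test system = Cerulean-Runt domain fusion protein, energy donor | probe or stimulus = Venus-CBFb binding partner, 100 nM | incubation = two 1 h room-temperature incubations shielded from light | detection = fluorescence energy transfer, 422 nm excitation, 530/480 nm emission | measure = loss of energy transfer signal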
# CaV13 FRET inh – Disruptors of the CACNA1D IQ motif to Ca2+-dependent inactivation inhibitor domain association, primary screening, Förster resonance energy transfer in intact living …. inhibition, % at 12.3 µM. hit rate 0.098% among 340,000. HEK cells, CFP/YFP FRET ICDI-IQ, plate reader, 10 min; percent FRET-ratio fall versus neutral wells;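 active means mean replicate inhibition of at least 30% and at least 1% of replicates passing that level; inconclusive means only one of the two criteria is met; inactive means neither criterion is met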;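 further: 0% = median of the neutral control wells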
# Hck-Nef confirm – confirmation of Hck-Nef kinase inhibitors; shares compounds with Hck-Nef inh; Recombinant Hck-YEEI:Nef, Z-Lyte FRET kinase assay; calls only at 10 µM; hit rate 28% among 1,300;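 active means average inhibition of at least 50%, with Z-scores no higher than 3 in both the phospho-tyrosine peptide and fluorescence counterscreens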
# An asterisk follows results filed as active; i = inactive; ? = inconclusive; nt = no result given; + = active, no number.
SMILES,RanGTP-Imp inh,Hck-Nef inh,Runt-SMMHC FRET,Runt-CBFb FRET,CaV13 FRET inh,Hck-Nef confirm
CC[C@H]1CN2CC[C@@]3(C(=O)Nc4ccccc43)[C@@H]2C[C@@H]1/C(=C\OC)C(=O)OC,-1,nt,nt,nt,nt,nt
O=C(NCCN1CCOCC1)c1ccc(Cl)nc1Cl,10,8,0,0,-19,nt
CC(C)CCNC(=O)c1c(N)n(CC2CCCO2)c2nc3ccccc3nc12 (stereo not given),93*,58*,20,2,-5,i
CCC(C)NC(=O)c1c(N)n(CC2CCCO2)c2nc3ccccc3nc12 (stereo not given),5,42,100*,12,1,nt
CC1=C2[C@@H]3OC(=O)[C@H](C)C3CC[C@@]2(C)C=CC1=O (stereo not given in full),4,nt,nt,nt,-18,nt
O=C1NC(=O)C(=Cc2coc3ccccc3c2=O)C(=O)N1,-1,97*,-4,-1,-3,+
COC(=O)C1=C(c2ccc(S(C)(=O)=O)cc2)C[C@@H]2CC[C@H]1N2C(=O)N1CCC(C)CC1,?,nt,nt,nt,-11,nt
C=CCNC(=S)/N=C/c1c(O)[nH]c(=O)[nH]c1=O,-1,83*,-6,2,5,i
N#Cc1ccccc1NC(=O)CN1CC=C(c2ccccc2)CC1,2,55*,-1,-3,3,i
O=C1NC(=O)C(=Cc2ccc(-c3ccccc3[N+](=O)[O-])o2)C(=O)N1,0,76*,27,20,-6,+
CS(=O)(=O)NNP(=O)(NNS(C)(=O)=O)NC(=O)c1ccc(Br)cc1,6,7,1,2,-5,nt
NC(=S)/N=C/c1c(O)[nH]c(=O)[nH]c1=O,4,63*,3,4,-4,i
CC(Cc1ccccc1)NC(=O)c1ccc(N)cc1 (stereo not given),-3,nt,nt,nt,0,nt
O=S(=O)(c1ccc2ccccc2c1)N1Cc2cc(Br)ccc2-n2nncc2C1,nt,nt,nt,nt,-4,nt
C[n+]1c(-c2ccccc2)c2cc(N)ccc2c2ccc(N)cc21,3,nt,nt,nt,-10,nt
Nc1c(C(=O)NCCN2CCOCC2)c2nc3ccccc3nc2n1Cc1ccco1,64*,58*,nt,72*,nt,i
CCN(CC)CCN=Cc1c(O)n(CCc2ccccc2)c(=O)[nH]c1=O,1,62*,3,1,-5,i
CCCCn1c(O)c(/C=N/NC(=O)c2ccncc2)c(=O)[nH]c1=O,1,-16,5,3,-5,nt
CCN(CC)C(=O)c1ccc2c(c1)C1C(Cl)C(Sc3ccccc3[N+](=O)[O-])CC1C(C(=O)O)N2 (stereo not given),1,63*,2,11,nt,i
NC(=S)N/N=C/c1coc2ccccc2c1=O,0,53*,2,1,-3,i
Nc1ncn[nH]1,-1,nt,nt,nt,-7,nt
O=C(O)Cn1cc(/C=C2\C(=O)NC(=O)N(Cc3ccco3)C2=O)c2ccccc21,-2,74*,-9,19,-10,i
COC1C(OC(=O)c2ccc(C)[nH]2)C(O)C(Oc2ccc3c(O)c(NC(=O)c4ccc(O)c(CC=C(C)C)c4)c(=O)oc3c2Cl)OC1(C)C (stereo not given),nt,55*,-10,-1,nt,i
COc1cc(/C=C2\C(=O)NC(=O)N(c3ccccc3)C2=O)cc(OC)c1OC,4,8,1,1,-5,nt
COc1ccc(CNCCc2c(C)[nH]c3ccc(OC(F)(F)F)cc23)c(OC)c1,-1,nt,nt,nt,-4,nt
CCN(C(=O)COC(=O)c1cc(C)n(C2CC2)c1C)c1ccccc1,nt,nt,nt,nt,-6,nt

# High-throughput results: PubChem, several laboratories
